Active and inactive are the calls of the source. The calls are words filed in the database; no cut-off is given here.
How the values were obtained:
[1] = Drug concentration in plasma of mouse at 10 mg/kg, po within 1 hr; assay type: ADME, organism-based
Keratinocyte [2] = experiment: Antiinflammatory activity in cytokine cocktail-induced reconstructed human epidermis model assessed as attenuation of epidermal disorganization at 5 to 25 uM after 4 days by HE staining based assay; assay type: functional, cell-based; details: dose 5-25 µM, time 4.0 day
Method in brief: (§1)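 Reconstructed human epidermis exposed to compound and stressed with a cytokine cocktail for 4 days. Readouts: IL-8 in growth medium, H&E morphology, transepidermal water loss, stratum corneum permeability to Lucifer yellow with DAPI nuclear stain, and surface pH. n = 2–3 independent experiments.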

HepaRG = experiment: Induction of CYP3A4 expression in human HepaRG cells at 0.1 to 10 uM incubated for 48 hrs by fluorescence based assay; assay type: functional, cell-based; details: dose 0.1-10 µM
Method in brief: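 Differentiated HepaRG cells treated for 48 h; CYP3A4-expressing cells visualized by fluorescence imaging at 20× magnification; n = 3 independent experiments, with n = 9 for untreated cells.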

Mus musculus [3] = experiment: Antiinflammatory activity in zymosan-induced CD-1 mouse peritonitis model assessed as reduction in immune cell infiltration into peritoneal cavity at 10 mg/kg, ip preincubated with compound for 30 mins followed by zymosan addition and measured after 4 hrs; assay type: functional, organism-based; details: time 270.0 min
Method in brief: (§2)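 Zymosan peritonitis with compound 10 mg/kg i.p. Vascular permeability assessed at 30 min after zymosan. Exudate LTB4 (ELISA) and peritoneal immune cell infiltration assessed at 4 h. Two-tailed unpaired t-test of log data.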

[4] = target: T1, Prostaglandin E synthase (Homo sapiens) (UniProt O14684); experiment: Inhibition of mPEGS1 in pathogenic Escherichia coli-stimulated human macrophages M1 at 1 uM by UPLC-MS/MS analysis; details: Macrophage
T1 sequence (whole entry): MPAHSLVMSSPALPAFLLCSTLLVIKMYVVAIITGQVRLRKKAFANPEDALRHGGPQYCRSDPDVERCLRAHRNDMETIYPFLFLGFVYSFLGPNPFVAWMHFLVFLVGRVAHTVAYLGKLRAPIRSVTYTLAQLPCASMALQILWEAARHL
Method in brief: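 M1 macrophages obtained by GM-CSF differentiation for 6 days, then LPS/IFN-γ polarization for 48 h. Treated with compound at 1 μM and stimulated with pathogenic E. coli; lipid mediator network profiled by metabololipidomics against vehicle.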

[5] = target: T2, Prostaglandin G/H synthase 2 (Homo sapiens) (UniProt P35354); experiment: Inhibition of recombinant human COX-2 assessed as reduction in 12-HHT formation at 10 uM using arachidonic acid as substrate preincubated for 6 mins followed by substrate addition by RPL-HPLC method
T2 sequence (whole entry): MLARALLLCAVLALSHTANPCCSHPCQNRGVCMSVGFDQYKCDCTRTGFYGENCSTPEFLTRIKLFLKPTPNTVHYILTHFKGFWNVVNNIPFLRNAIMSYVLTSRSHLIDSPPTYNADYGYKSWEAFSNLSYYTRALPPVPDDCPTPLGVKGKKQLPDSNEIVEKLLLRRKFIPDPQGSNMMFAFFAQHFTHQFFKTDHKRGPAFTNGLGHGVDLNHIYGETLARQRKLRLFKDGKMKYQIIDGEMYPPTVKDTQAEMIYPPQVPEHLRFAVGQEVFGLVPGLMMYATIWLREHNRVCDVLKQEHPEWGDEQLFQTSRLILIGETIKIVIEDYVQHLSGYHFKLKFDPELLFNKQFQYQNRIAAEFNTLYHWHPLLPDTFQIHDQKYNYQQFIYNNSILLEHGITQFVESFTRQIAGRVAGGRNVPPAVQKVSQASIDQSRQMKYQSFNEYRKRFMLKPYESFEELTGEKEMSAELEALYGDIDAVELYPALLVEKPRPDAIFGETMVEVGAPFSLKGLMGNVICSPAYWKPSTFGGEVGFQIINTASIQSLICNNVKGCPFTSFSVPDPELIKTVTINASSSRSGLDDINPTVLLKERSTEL

Keratinocyte [6] = experiment: Cytotoxicity against human Keratinocytes assessed as reduction in cell viability at 10 to 100 uM after 24 hrs by MTT assay; assay type: cell-based; details: dose 10-100 µM
[7] = Drug concentration in plasma of CD-1 mouse at 30 mg/kg, po after 30 mins; assay type: ADME, organism-based
Method in brief: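 Oral dosing at 30 mg/kg in zymosan peritonitis; mice killed 30 min after zymosan injection. Compound concentrations measured in plasma and in peritoneal exudate.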

Mus musculus [8] = experiment: Antiinflammatory activity in zymosan-induced CD-1 mouse peritonitis model assessed as increase in RvE3 levels at 10 mg/kg, po preincubated with compound for 60 mins followed by zymosan addition and measured after 30 mins by UPLC-MS/MS analysis; assay type: functional, organism-based; details: time 90.0 min
Method in brief: (§3)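 Oral dosing at 10 mg/kg in zymosan peritonitis; mice killed 30 min after zymosan. Peritoneal exudate lipid mediators and fatty acids profiled by UPLC-MS/MS, with LTC4 measured by ELISA; results expressed as fold change versus vehicle.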

[9] = Drug degradation in mouse at 10 mg/kg, po; assay type: ADME, organism-based; details: in vivo
Method in brief: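 Mice with acute peritonitis dosed orally at 10 mg/kg; plasma compound and metabolite concentrations measured 90 min after administration from extracted chromatograms; n = 8 mice.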

Mus musculus [10] = experiment: Antiinflammatory activity in zymosan-induced CD-1 mouse peritonitis model assessed as reduction in LOX derived metabolites at 10 mg/kg, po preincubated with compound for 60 mins followed by zymosan addition and measured after 30 mins; assay type: functional, organism-based; details: time 90.0 min; method in brief: as §3
[11] = Cytotoxicity against human PBMC assessed as reduction in metabolic activity at <=1 uM after 2 to 24 hrs by MTT assay; details: time 2-24 hrs
Method in brief: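 PBMC at 2 × 10^6/mL in monocyte medium treated 2 or 24 h at 37 °C, 5% CO2, with 0.1% DMSO vehicle. MTT added for 4 h in the dark, formazan solubilized in SDS/HCl, absorbance read at 570 nm.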

[12] = target: T1, Prostaglandin E synthase (Homo sapiens); experiment: Inhibition of mPGES-1 activity in IL-1beta treated human A549 cells assessed as reduction in PGE2 formation at 10 uM using PGH2 as substrate preincubated for 15 mins followed by substrate addition and measured after 1 min; assay type: cell-based; details: time 16.0 min
Monocyte = experiment: Cytotoxicity against human monocytes assessed as reduction in LDH release at 1 to 10 uM after 2 to 24 hrs by CytoTox96 nonradioactive assay; assay type: cell-based; details: dose lower 1 µM, time lower 2 hrs, dose upper 10 µM, time upper 24 hrs
Method in brief: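 Monocytes at 4 × 10^5/mL in monocyte medium treated 2 or 24 h at 37 °C, 5% CO2, with 0.1% DMSO vehicle. LDH release measured by CytoTox 96 kit, with Triton X-100 (0.8%) defining maximum release.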

Keratinocyte [13] = experiment: Antiinflammatory activity in cytokine cocktail-induced reconstructed human epidermis model assessed as decrease in pH at 5 to 25 uM after 4 days; assay type: functional, cell-based; details: dose 5-25 µM, time 4.0 day; method in brief: as §1
Mus musculus [14] = experiment: Antiinflammatory activity in zymosan-induced CD-1 mouse peritonitis model assessed as reduction in vascular permeability at 10 mg/kg, ip preincubated with compound for 30 mins followed by zymosan addition and measured after 30 mins; assay type: functional, organism-based; details: time 60.0 min; method in brief: as §2
Keratinocyte [15] = experiment: Antiinflammatory activity in cytokine cocktail-induced reconstructed human epidermis model assessed as effect on TSLP expression at 5 to 25 uM after 4 days by ELISA; assay type: functional, cell-based; details: dose 5-25 µM, time 4.0 day
Mus musculus [16] = experiment: Antiinflammatory activity BALB/c mouse assessed as restoration of salbutamol-induced adrenergic bronchial relaxation at 10 mg/kg, po administered on day 0 and 7 and measured upto 21 days; assay type: functional, organism-based; details: time day <=21

concentration at 1 h [1]: 30 nM
inhibition [4]: inactive
inhibition [5]: inactive
concentration at 0.5 h [7]: 20 nM
Stabilty [9]: Stable
inhibition [12]: Active
SMILES: C/C(=C\CC/C(C)=C/CC[C@]1(C)CCc2c(C)c(O)c(C)c(C)c2O1)CCC=C(CO)CO
Activity (Keratinocyte [2]): Active
Activity (HepaRG): inactive
Activity (Mus musculus [3]): Active
Activity (Keratinocyte [6]): Non-Toxic
Activity (Mus musculus [8]): Active
Activity (Mus musculus [10]): Active
Activity [11]: Non-Toxic
Activity (Monocyte): Toxic
Activity (Keratinocyte [13]): Active
Activity (Mus musculus [14]): Active
Activity (Keratinocyte [15]): inactive
Activity (Mus musculus [16]): Active
